From PMC6034508 (Inorganic chemistry, 2018)
Values belong to the compound of their own block, whether it stands above or below them.

Key:
[1] = test system: DU-145 cells; assay: Confocal imaging of intracellular fluorescence; type: cell-based; settings: DU-145, CLIK-148 50 μM for 24 h before 7 (30 μM)
Method in brief: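 Live DU-145 cells are grown 48 h in 35 mm dishes (DMEM, 10% FBS, 37 °C, 5% CO2), then given 30 μM test compound or DMSO vehicle for 2 h, washed thrice and imaged in PBS. In the inhibition arm, cells receive 50 μM CLIK-148 for 24 h first. Confocal imaging uses 405 nm excitation, 501–740 nm emission and 1.5 μm z-stacks, with four biological replicates at 20×. Thresholded fluorescence per image is divided by manual cell count.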

[2] = biological target: T1, CTSL (Homo sapiens, UniProt P07711); settings: literature value; ref [47]; cited from earlier work
[3] = biological target: CTSB (Homo sapiens, UniProt P07858); assay: Cathepsin B inhibition, progress curve assay with Z-Arg-Arg-AMC; type: biochemical
Method in brief: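 Buffer is 0.4 M acetate, pH 5.5, with 5 mM EDTA, 0.01% Triton X-100, DTT 10 mM and <1% DMSO, at 25 °C. Test compound is run at 1 nM to 100 μM. Enzyme is added last, and free AMC release is followed at once over 15 min. Progress curves are fitted to obtain kinact and Ki. CA-074 is the positive control. Values are means of three independent experiments ± SD.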

[4] = biological target: CTSS (Homo sapiens, UniProt P25774); assay: Cathepsin S inhibition, progress curve assay with Z-Val-Val-Arg-AMC; type: biochemical
Method in brief: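 Buffer is 50 mM phosphate, pH 6.5, with 2.5 mM EDTA, DTT 8 mM and <1% DMSO, at 25 °C. Test compound is run at 1–20 μM. […] Results are averages of three independent experiments, errors as standard deviations.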

[5] = biological target: T1, CTSL; assay: Cathepsin L inhibition, progress curve assay with Z-Phe-Arg-AMC; type: biochemical

T1 sequence (P07711 114-333): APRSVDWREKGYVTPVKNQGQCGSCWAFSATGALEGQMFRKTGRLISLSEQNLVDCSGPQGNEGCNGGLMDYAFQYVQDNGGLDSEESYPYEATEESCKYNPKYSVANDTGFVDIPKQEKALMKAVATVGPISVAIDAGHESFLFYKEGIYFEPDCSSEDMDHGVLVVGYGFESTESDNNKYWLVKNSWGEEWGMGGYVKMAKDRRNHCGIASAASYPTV
Sequence of CTSS (P25774 115-331): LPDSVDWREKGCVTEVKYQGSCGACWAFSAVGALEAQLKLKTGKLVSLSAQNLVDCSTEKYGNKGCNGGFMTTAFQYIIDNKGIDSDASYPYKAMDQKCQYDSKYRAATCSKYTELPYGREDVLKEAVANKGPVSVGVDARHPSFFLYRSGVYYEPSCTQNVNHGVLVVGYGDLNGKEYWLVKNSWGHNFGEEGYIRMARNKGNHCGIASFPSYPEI

Compound: CN(C)C(=O)[C@H](Cc1ccccc1)NC(=O)[C@H]1O[C@@H]1C(=O)NCCc1ccccn1 [CLIK-148, reference compound]
- Decrease of intracellular fluorescence intensity of 7 [1]: over 50%
- CTSL kinact/Ki [2]: 11000 ± 3000 M⁻¹ s⁻¹

- Ki [3]: 296 ± 8 µM
- kinact/KI ([3]; pH 5.5, read-out: CTSB kinact/Ki): 9 M⁻¹ s⁻¹
- Ki [4]: 3 ± 0.8 µM
- kinact/KI ([4]; pH 6.5, read-out: CTSS kinact/Ki): 5300 ± 200 M⁻¹ s⁻¹
- Ki [5]: 0.74 ± 0.05 µM
- kinact/Ki ratio CTSL/CTSS (selectivity) ([5]; CTSL over CTSS): 8
- kinact/KI ([5]; pH 5.5, read-out: CTSL kinact/Ki): 42300 ± 4100 M⁻¹ s⁻¹
- kinact ([5]; read-out: CTSL kinact (rate of irreversible inactivation)): 0.031 ± 0.002 s⁻¹
- Fold enhancement of CTSL kinact/Ki relative to free inhibitor 1 ([5]; relative to 1): roughly 3 fold
Compound: CN(C)C(=O)C(Cc1ccccc1)NC(=O)[C@H]1O[C@@H]1C(=O)NCCCNC(=O)c1ccc(-c2ccccn2)nc1 (stereo partly drawn) [Compound 2, (2S,3S)-N^2-(3-([2,2′-Bipyridine]-5-carboxamido)-propyl)-N^3-(1-(dimethylamino)-1-oxo-3-phenylpropan-2-yl)-oxirane-2,3-dicarboxamide]

Compound: O=S(=O)([O-])C(F)(F)F.[C-]#[O+].[C-]#[O+].[C-]#[O+].[Re+].c1ccncc1.c1cnc2c(c1)ccc1cccnc12 [[Re(phen)(CO)3(pyridine)](OTf), reference compound]
- CTSL inhibition, in words ([5]; at concentrations up to 100 μM): no inhibition
